Hits are enriched below; roughly 2.9% of the tested compounds scored in any of these assays.
GSIS activator = GLuc luminescence reporter in INS-1E cells, primary screen for activators of glucose-dependent secretion of insulin; INS-1E GLuc reporter insulin secretion, 2-3 h; activation, % at 16.6 µM; 0.61% of 370,000 active; AID 743287, 2014;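 active = lowest replicate activation of at least 40%, so every replicate reaches that level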
PAX8 inh HTS = inhibitors of PAX8-driven TPO luciferase reporter, primary screen, RMG-I cells, single concentration; SteadyGlo, 24 h; inhibition, % at 12.6 µM; 1.2% of 360,000 active;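 active = mean replicate inhibition at least 60% with every replicate also reaching 60%; inconclusive = only one of the two criteria is met; inactive = mean below 60% and not all replicates reaching 60%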;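 note: luciferase light reporting Pax8 driven TPO promoter activity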
HIV Env fusion = inhibitors of HIV-1 Env-driven cell-cell fusion, primary screen, HeLa-JRFL effector, CEM21 target cells, luciferase; 1.1% of 360,000 active; AID 651610, 2012; inhibition, % at 12.3 µM;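 active = mean replicate inhibition score of at least 50 and every replicate individually at or above 50; inconclusive = only one of the two criteria met; inactive = mean below 50 and not all replicates reaching 50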
dFosB act-1 = activators of delta FosB homodimer, primary screen, biochemical, fluorescence polarization, TAMRA-CDK5 oligo, single point | Protein FosB (Mus musculus), P13346 | purified delta FosB; percent of positive-control signal above neutral wells | activation, % at 25 µM | 0.99% of 340,000 active | AID 493131, 2011;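 active = mean activation above about 17%, with every replicate also reaching it, limit read from the data, passing the limit was not always enough; inconclusive = only one of the two conditions met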
CDK5 p35 inh = inhibitors of human CDK5/p35 kinase, primary screen, biochemical, single concentration. Cyclin-dependent kinase 5 (Homo sapiens) + Cyclin-dependent kinase 5 activator 1 (Homo …. Recombinant CDK5/p35, ADP-Glo luminescence, 60 min. inhibition, % at 10 µM. 0.01% of 330,000 active. AID 488839, 2010;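 active = highest replicate inhibition of at least 50% and at least 75% of replicates reaching 50%; inconclusive = only one of the two criteria met; inactive = both criteria failed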
Target sequence (Q00535 whole entry, looked up): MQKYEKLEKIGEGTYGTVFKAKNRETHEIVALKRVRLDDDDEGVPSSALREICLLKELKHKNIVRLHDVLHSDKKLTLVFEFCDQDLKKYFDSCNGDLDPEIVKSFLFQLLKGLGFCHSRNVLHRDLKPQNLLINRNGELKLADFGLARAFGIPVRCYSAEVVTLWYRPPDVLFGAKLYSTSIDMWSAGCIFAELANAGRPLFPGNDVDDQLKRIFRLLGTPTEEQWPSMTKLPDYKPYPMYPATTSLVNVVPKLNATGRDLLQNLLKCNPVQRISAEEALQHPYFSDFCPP
Target sequence (Q15078 whole entry, looked up): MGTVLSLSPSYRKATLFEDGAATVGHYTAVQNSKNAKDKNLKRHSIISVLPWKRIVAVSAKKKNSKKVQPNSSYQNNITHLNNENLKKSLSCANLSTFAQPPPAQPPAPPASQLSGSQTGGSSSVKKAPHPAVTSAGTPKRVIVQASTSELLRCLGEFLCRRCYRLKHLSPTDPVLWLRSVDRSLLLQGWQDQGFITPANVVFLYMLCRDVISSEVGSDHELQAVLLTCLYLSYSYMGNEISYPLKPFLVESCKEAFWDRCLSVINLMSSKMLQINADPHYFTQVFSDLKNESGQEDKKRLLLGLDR
Cneo AK release = Cryptococcus neoformans cell lysis inducers, primary screen, AK release luminescence, single concentration; 0.2% of 360,000 active; lysis activity, % at 15 µM; C. neoformans lysis, adenylate kinase release luminescence, 4 h; normalised: neutral wells 0, clomiphene wells 100;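 active = mean lysis activity across replicates of at least 80%, whatever share of replicates individually reach that level; inactive = mean lysis activity below 80%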
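Test system: log-phase Cryptococcus neoformans yeast cells. Input: 5 × 10^6 yeast cells/mL. Medium: fresh YPD growth medium. Doses: single dose. Incubation: static 4 h at 37 °C with compound, 1 h detection. Measured by: luminescent adenylate kinase detection reagent. Read-out: signal increase indicating cell lysis. Benchmarks: Clomiphene.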
dFosB act-2 = activators of mouse delta FosB DNA binding, confirmation, biochemical, fluorescence polarization, TAMRA-CDK5 oligo, cherry-picked samples | shares compounds with dFosB act-1 | 2,400 tested, under 10 active | activation, % at 24.9 µM | purified delta FosB; normalised: neutral wells 0, positive control 100;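 active = highest replicate activation at or above 34% and every replicate reaching that threshold; inconclusive = meets only one of the two criteria; inactive = meets neither criterion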;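 note: higher polarization means more probe DNA bound by delta FosB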
Each line names hits and unclear results; the compound was inactive in the other large screens (follow-up assays come after a bar, where shown).

C=CC[C@H](CC(=O)N(CCO)Cc1ccccc1)C(=O)NC[C@@H](OC(=O)[C@@H](CC=C)Cc1ccc(F)cc1)c1ccccc1	none
NC(COCc1ccccc1)c1csc(Nc2ccc(C(F)(F)F)cn2)n1 (stereo not given)	none (no result: dFosB act-1, CDK5 p35 inh)
COc1ccc(C(=O)Nc2cccc(-c3cc4ccccc4oc3=O)c2)cc1[N+](=O)[O-]	dFosB act-1 52.1 (no result: Cneo AK release) | dFosB act-2 inactive
COc1cccc(C(=O)Nc2nnc(-c3ccc(Cl)cc3)o2)c1	dFosB act-1 23 | dFosB act-2 inactive
Cc1c(C)c2ccc(OCC(=O)Nc3nccs3)cc2oc1=O	dFosB act-1 31 | dFosB act-2 inactive
O=C(CSc1ccc(-c2ccc3c(c2)OCO3)nn1)Nc1nccs1	dFosB act-1 36 (no result: Cneo AK release) | dFosB act-2 inactive
NS(=O)(=O)c1ccc(CCNC(=O)c2cc(-c3ccc(Br)cc3)nc3ccccc23)cc1	dFosB act-1 79 (no result: Cneo AK release) | dFosB act-2 inactive
Cc1noc(C)c1S(=O)(=O)Nc1ccc2c(c1)CC(=O)N([C@H](C)CO)C[C@H](C)[C@@H](CN(C)C(=O)Nc1ccc3c(c1)OCO3)O2	none (no result: dFosB act-1, CDK5 p35 inh)
NCCCCc1ccc2ccc3cccc4ccc1c2c34	dFosB act-1 32 | dFosB act-2 inactive
NS(=O)(=O)c1ccc(CCNC(=O)C2CCC(Cn3c(=S)[nH]c4ccccc4c3=O)CC2)cc1 (stereo not given)	dFosB act-1 18 (no result: Cneo AK release) | dFosB act-2 inactive
NC(=S)N/N=C/c1coc2cc(Br)ccc2c1=O	dFosB act-1 24 (no result: GSIS activator, Cneo AK release) | dFosB act-2 inactive
COc1ccc(C(=O)Nc2ccc(NC(=O)c3cccs3)cn2)cc1	dFosB act-1 33 | dFosB act-2 inactive
O=C(N/N=C/c1ccc2c(c1)OCO2)c1cccc(NC(=O)c2ccccc2Cl)c1	dFosB act-1 21.3 | dFosB act-2 inactive
CCN1CCN(c2cc(N3CCc4ccccc4C3)c(F)cc2[N+](=O)[O-])CC1	dFosB act-1 19 (no result: Cneo AK release) | dFosB act-2 inactive
COc1cccc(Cn2cnc3c(NS(=O)(=O)c4ccc(Cl)cc4)c(C)c(C)cc32)c1	dFosB act-1 17 (no result: PAX8 inh HTS) | dFosB act-2 inactive
CN1C(=O)c2cc(NC(=O)NCc3ccccc3)ccc2OC[C@H]2O[C@H](CC(=O)O)CC[C@@H]21	none (no result: dFosB act-1, CDK5 p35 inh)
Nc1cc(S(=O)(=O)N2CCOCC2)ccc1N1CCCCC1	none (no result: GSIS activator)
O=C(N/N=C/c1ccc(OC(F)F)cc1OC(F)F)c1ccc(Br)cc1	none
Cc1cc(C(=O)OCC(=O)NCc2ccc3c(c2)OCO3)c2ccccc2n1	none (no result: Cneo AK release)
O=C(O)COCC(=O)N1CCN(c2cc(C(F)(F)F)nc3ccccc23)CC1	none
O=C(CCc1nc2ccccc2c(=O)[nH]1)NCCN1C(=O)S/C(=C\c2ccc(OC(F)F)cc2)C1=O	dFosB act-1 46.5 (no result: HIV Env fusion) | dFosB act-2 inactive
COc1ccc(/C=C/C(=O)Nc2ccc(-n3nncc3-c3ccc(OC)c(OC)c3)cc2)cc1OC	dFosB act-1 45.8 (no result: GSIS activator) | dFosB act-2 inactive
Cc1ccccc1S(=O)(=O)N1C[C@@H](O)COC[C@@H]2O[C@H](CC(=O)N3CCCCC3)CC[C@H]21	none (no result: HIV Env fusion, dFosB act-1, CDK5 p35 inh)
COc1cc(OC)cc(-c2nnc(NC(=O)c3ccc4c(c3)OCCO4)o2)c1	dFosB act-1 26 | dFosB act-2 inactive
Cc1n[nH]c(C)c1CCc1nc2c3ccccc3nc(SCC(=O)Nc3ccccc3F)n2n1	dFosB act-1 57 (no result: GSIS activator) | dFosB act-2 inactive
N#Cc1ccc(-c2ccc([C@@H]3[C@@H](CO)N4C(=O)CN(C(=O)C5CCC5)C[C@H]34)cc2)cc1	none (no result: HIV Env fusion, dFosB act-1, CDK5 p35 inh, Cneo AK release)
COc1cccc(/C=C2/Sc3ccc(C(=O)NCCCN4CCCC4)cc3NC2=O)c1	dFosB act-1 37 | dFosB act-2 inactive
COCCOC(=O)N1C(=O)[C@@]2(c3cc(C#CC4=CCCCC4)ccc31)[C@H](c1ccccc1OCCO)N1[C@H](c3ccccc3)[C@H](c3ccccc3)OC(=O)[C@H]1[C@@H]2C(=O)NC[C@H](O)c1ccccc1	none (no result: GSIS activator, dFosB act-1, CDK5 p35 inh)
Cc1[nH]nc2nc(SCC(=O)NC3CCCCC3)n(-c3ccc(Br)cc3)c(=N)c12	PAX8 inh HTS 108.9, dFosB act-1 51.8 (no result: CDK5 p35 inh) | dFosB act-2 inactive
COc1cccc(Nc2nc(C(C)N)cs2)n1 (stereo not given)	none (no result: dFosB act-1, CDK5 p35 inh)
CO[C@@H]1CC[C@H]2CCOc3c(C#N)cccc3C(=O)N(C)C[C@H](c3ccccc3)CC(=O)N(C)C[C@@H]1O2	none (no result: dFosB act-1, CDK5 p35 inh)
COc1ccc(-n2nnc3c(=O)n(CC(=O)N4CCCc5ccccc54)cnc32)cc1	dFosB act-1 35 (no result: GSIS activator) | dFosB act-2 inactive
Cc1cc(C)c2nc(NCCCNC(=S)NCCCN(C)C)c(C#N)cc2c1	dFosB act-1 32 (no result: Cneo AK release) | dFosB act-2 inconclusive
CCC(=O)N1[C@@H](CO)[C@H](c2ccc(C3=CCCC3)cc2)[C@@H]1CNC(=O)CN(C)C	none (no result: HIV Env fusion, dFosB act-1, CDK5 p35 inh)
CO[C@H]1CN(C)C(=O)c2cc(NC(=O)c3ccc(F)cc3)ccc2OC[C@H](C)N(C(C)=O)C[C@H]1C	none (no result: PAX8 inh HTS, HIV Env fusion, dFosB act-1, CDK5 p35 inh)
O=C(CN1C(=O)C2CC=CCC2C1=O)Nc1nnc(SCc2c(Cl)cccc2Cl)s1 (stereo not given)	dFosB act-1 39 (no result: GSIS activator) | dFosB act-2 inactive
CN1c2ccc(-c3ccc(F)cc3)cc2[C@@H]2[C@@H](CCN2C(=O)C2CCOCC2)[C@H]1CO	none (no result: HIV Env fusion, dFosB act-1, CDK5 p35 inh)
O=C(NNC1=Nc2ccccc2SC1)c1ccc(Cl)cc1	HIV Env fusion 61, dFosB act-1 24 (no result: GSIS activator) | dFosB act-2 inactive
C[C@@H]1CN([C@H](C)CO)C(=O)c2cc(NC(=O)CCC(F)(F)F)ccc2O[C@@H](C)CCCCO[C@H]1CN(C)S(=O)(=O)c1ccc(Cl)cc1	none (no result: dFosB act-1, CDK5 p35 inh)
O=C(CCCn1c(=O)[nH]c2ccc(Br)cc2c1=O)NCc1ccc(Cl)cc1	dFosB act-1 100 (no result: Cneo AK release) | dFosB act-2 inactive
CCOc1cc(/C=C2/NC(=O)N(CC(=O)Nc3cccc(C)c3)C2=O)ccc1O	dFosB act-1 19.4 (no result: GSIS activator) | dFosB act-2 inactive
C/C=C/c1cnc2c(c1)C(=O)N([C@@H](C)CO)C[C@@H](C)[C@@H](CN(C)C(=O)Nc1ccc(C(F)(F)F)cc1)O2	none (no result: PAX8 inh HTS, dFosB act-1, CDK5 p35 inh)
